# Reference: publication PMC6371780 (ACS chemical neuroscience, 2018)
# Like-named read-outs stand apart in the source and are kept apart here.
# Legend:
# COX-1 [1] = biological target: T1, COX-1 (Macaca mulatta, UniProt F6S984); assay: paired baseline/preblock PET experiments with [11C]PS13 in rhesus monkey; type: in vivo, rhesus monkey (Macaca mulatta); details: for whole-brain radioactivity of [11C]PS13 after administration of blocker: 45 min after radioligand, PS13 1 mg/kg, KTP-Me 3 mg/kg i.v.; for peak whole-brain radioactivity of [11C]PS13 after administration of blocker: blocker i.v. before [11C]PS13: PS13 1 mg/kg, KTP-Me 3 mg/kg, MC1 0.3 mg/kg; for decline of whole-brain radioactivity from peak / radioactivity in whole brain: 45 min after injection
# T1 sequence (F6S984 25-599): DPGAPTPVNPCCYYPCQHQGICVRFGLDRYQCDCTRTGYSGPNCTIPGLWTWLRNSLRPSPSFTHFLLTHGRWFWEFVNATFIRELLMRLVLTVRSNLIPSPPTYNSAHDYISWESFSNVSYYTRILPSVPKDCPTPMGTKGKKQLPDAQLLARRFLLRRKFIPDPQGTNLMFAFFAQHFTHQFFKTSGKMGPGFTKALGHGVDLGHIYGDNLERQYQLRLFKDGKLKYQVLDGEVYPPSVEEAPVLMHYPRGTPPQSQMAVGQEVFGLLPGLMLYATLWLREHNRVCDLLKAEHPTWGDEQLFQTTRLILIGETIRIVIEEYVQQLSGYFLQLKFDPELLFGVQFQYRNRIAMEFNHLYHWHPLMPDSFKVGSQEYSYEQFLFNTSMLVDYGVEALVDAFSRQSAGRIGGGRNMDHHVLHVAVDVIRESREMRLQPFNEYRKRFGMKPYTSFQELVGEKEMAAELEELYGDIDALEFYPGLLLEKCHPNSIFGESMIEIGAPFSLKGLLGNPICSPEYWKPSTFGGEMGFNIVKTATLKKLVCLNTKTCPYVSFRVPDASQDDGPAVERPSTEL
# Procedure, shortened: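 Male rhesus monkeys (7.5–12.8 kg) received an i.v. bolus of radioligand (212 ± 37 MBq; 114 ± 74 GBq/μmol) over 1 min. A baseline scan was followed more than 3 h later by a blocking scan, with inhibitor given i.v. minutes before radioligand. Scans were corrected for attenuation and scatter, and frames ran from 30 s to 10 min. Whole-brain (gray matter) time–activity curves were expressed as SUV.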
# COX-1 [2] = biological target: T1, COX-1; assay: kinetic modeling of PET data; type: in vivo, rhesus monkey; details: for VND of [11C]PS13 (x-axis intercept of Lassen plot), by blocker experiment: PS13 1 mg/kg or KTP-Me 3 mg/kg as blocker; for reduction of [11C]PS13 brain regional VT values by preadministration: KTP-Me 3 mg/kg, MC1 0.3 mg/kg i.v.
# Procedure, shortened: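 Each baseline scan was followed >3 h later by a blocking scan, with blocker given as an i.v. bolus 5–10 min before radioligand. Femoral arterial samples were taken every 15 s to 120 s, then at 3–120 min, and parent radioligand was measured by reversed-phase radio-HPLC. VT was estimated by voxel-level Logan analysis, uncorrected for blood volume, with identifiability as % SE. A Lassen plot of regional VT gave occupancy from its slope and VND from its x-intercept.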
# COX-1 [3] = details: cited from earlier work; for IC50: read-out: IC50 COX-1 monkey
# COX-1 [4] = details: cited from earlier work
# COX-2 [5] = details: read-out: IC50 COX-2 monkey; cited from earlier work
# COX-2 [6] = details: read-out: IC50 COX-2 human; cited from earlier work
# [7] = log D by partition between n-octanol and sodium phosphate buffer; type: physicochemical; details: n-octanol / sodium phosphate buffer 0.15 M, pH 7.4
# Procedure, shortened: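 Radioligand partitioned between n-octanol and 0.15 M sodium phosphate buffer, pH 7.4. Radioactivity in each phase counted by γ-counter. Buffer-phase radioactivity corrected for parent fraction by reversed-phase radio-HPLC on a C18 column.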
# [8] = plasma free fraction by ultrafiltration, monkey plasma; type: in vitro ADME
# Procedure, shortened: (§1)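 Free fraction was measured in triplicate by ultrafiltration through membrane filters, with filtrate radioactivity read by γ-counting. Plasma was venous plasma from each monkey, or pooled human arterial plasma stored at −80 °C. The human plasma served as the standard for normalization across studies.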
# [9] = plasma free fraction by ultrafiltration, pooled human plasma; type: in vitro ADME; details: pooled (standard) human plasma
# Procedure, shortened: as §1
# [10] = radioligand stability in monkey whole blood and plasma in vitro; type: in vitro ADME; details: monkey whole blood or plasma, 30 min, room temperature
# Procedure, shortened: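 Formulated radioligand was incubated with monkey whole blood or plasma at room temperature for at least 30 min. Blood was lysed with water, and samples were deproteinized with acetonitrile and centrifuged at 10 000g. Supernatants were analysed by reversed-phase radio-HPLC, and precipitates were γ-counted for extraction efficiency. Stability was taken as the % unchanged radioligand divided by radiochemical purity.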
# [11] = baseline PET brain time-activity curves in rhesus monkey; type: in vivo, rhesus monkey (Macaca mulatta); details: for decline of whole-brain radioactivity from peak / radioactivity concentration in whole brain: at 85 min; for peak radioactivity concentration in whole brain / time of peak radioactivity concentration in whole brain: i.v. radioligand
# Procedure, shortened: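 Male rhesus monkeys (7.5–12.8 kg) were given ketamine (10 mg/kg i.m.) and kept on 1.6% isoflurane, head in a stereotaxic frame, and imaged on a microPET Focus 220. Radioligand (212 ± 37 MBq) in saline-ethanol 90:10 was given as an i.v. bolus over 1 min. The 120 min acquisition was reconstructed by FORE/2D FBP with attenuation, scatter and decay correction and coregistered to an MRI template. Regional gray-matter curves were expressed as SUV.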
# [12] = radiometabolite analysis of monkey plasma after i.v. radioligand; type: in vivo, rhesus monkey
# [13] = cited from earlier work
# COX-1 [14] = details: cited from earlier work; remark: listed apart in the source
# [15] = baseline of the paired experiment using KTP-Me
# [16] = baseline of the paired experiments using PS13
# [17] = baseline of the paired experiment with MC1
compound,measurement,setting,value
"COC(=O)[C@@H](C)c1cccc(C(=O)c2ccccc2)c1 [KTP-Me, (S)-ketoprofen methyl ester, reference compound]",whole-brain radioactivity of [11C]PS13 after administration of blocker,COX-1 [1],1.09 SUV
same,peak whole-brain radioactivity of [11C]PS13 after administration of blocker,COX-1 [1],4.14 SUV
same,"VND of [11C]PS13 (x-axis intercept of Lassen plot), by blocker experiment",COX-1 [2],1.8 mL/cm^3
same,COX-1 occupancy (slope of Lassen plot),"COX-1 [2]; PS13 1 mg/kg, KTP-Me 3 mg/kg i.v., radioligand [11C]PS13",72 ± 4%
COc1ccc(-c2nc(OC)nn2-c2ccc(OC)cc2)cc1 [[^11C]PS1],IC50,COX-1 [3],4.6 ± 1.3 nM
same,IC50,COX-1 [4]; read-out: IC50 COX-1 human,5 ± 5.2 nM
same,IC50,COX-2 [5],> 1000 nM
same,IC50,COX-2 [6],> 1000 nM
"COc1ccc(-c2nc(OCC(F)(F)F)nn2-c2ccc(OC)cc2)cc1 [[^11C]PS13, [^11C]1,5-bis(4-methoxyphenyl)-3-(2,2,2-trifluoroethoxy)-1H-1,2,4-triazole]",log D (n = 6),[7],4.26 ± 0.04
same,monkey fP (n = 3),[8],0.011 ± 0.001
same,human fP (n = 3),[9],0.002 ± 0.000
same,radiochemical stability,[10],> 99%
same,decline of whole-brain radioactivity from peak,[11],54%
same,decline of whole-brain radioactivity from peak,COX-1 [1]; [15],43%
same,radioactivity in whole brain,COX-1 [1]; [15],1.65 SUV
same,decline of whole-brain radioactivity from peak,COX-1 [1]; [16],36%
same,radioactivity in whole brain,COX-1 [1]; [16],1.88 SUV
same,peak radioactivity in whole brain,COX-1 [1]; [15],2.90 SUV
same,peak uptake of radioactivity in brain,COX-1 [1]; [17],3.73 SUV
same,time of peak uptake of radioactivity in brain,COX-1 [1]; [17],3.5 min
same,peak radioactivity in whole brain,COX-1 [1]; [16],2.92 SUV
same,radioactivity in plasma represented by each species,"[12]; 90 min after i.v. injection of [11C]PS13, radio-HPLC",48.9%
same,radioactivity in plasma represented by unchanged radioligand,"[12]; at 90 min, baseline and self-block experiments",about 50%
same,identifiability (SE) of VT,"COX-1 [2]; all examined brain regions, Logan graphical analysis",0.1–1.8%
same,radioactivity uptake in brain specifically bound to COX-1,"COX-1 [2]; pharmacological preblock experiments, monkey",about 55%
"C[C@H](C(=O)O)c1cccc(C(=O)c2ccccc2)c1 [KTP, (S)-ketoprofen, reference compound]",IC50,COX-1 [3],1 nM
same,IC50,COX-1 [4]; read-out: IC50 COX-1 human,20 nM
same,IC50,COX-1 [4]; read-out: IC50 for inhibiting human COX-1,47 nM
same,IC50,COX-2 [5],400 nM
"COc1ccc(-c2nc(OCC(F)(F)F)nn2-c2ccc(OC)cc2)cc1 [PS13, 1,5-bis(4-methoxyphenyl)-3-(2,2,2-trifluoroethoxy)-1H-1,2,4-triazole]",whole-brain radioactivity of [11C]PS13 after administration of blocker,COX-1 [1],1.11 SUV
same,peak whole-brain radioactivity of [11C]PS13 after administration of blocker,COX-1 [1],3.60 SUV
same,"VND of [11C]PS13 (x-axis intercept of Lassen plot), by blocker experiment",COX-1 [2],2.5 mL/cm^3
same,reduction of [11C]PS13 brain regional VT values by preadministration,COX-1 [2]; PS13 1 mg/kg,about 55%
same,receptor occupancy at 1 mg/kg,"COX-1 [2]; rhesus monkey, iv, read-out: COX-1 occupancy (slope of Lassen plot)",87 ± 4%
[^11C]-Ketoprofen [[^11C]KTP],brain penetrance,[13],poorly brain-penetrant
"COc1ccc(-c2nc(OCF)nn2-c2ccc(OC)cc2)cc1 [[^2H2,^18F]PS2]",IC50,COX-1 [3],3.6 ± 1 nM
same,IC50,COX-1 [4]; read-out: IC50 COX-1 human,4 ± 2 nM
same,IC50,COX-2 [5],> 1000 nM
"COc1cc(NCc2cccs2)nc(-c2ccc(S(C)(=O)=O)cc2)n1 [MC1, 6-methoxy-2-(4-(methylsulfonyl)phenyl)-N-(thiophen-2-ylmethyl)pyrimidin-4-amine, reference compound]",time of peak brain radioactivity of [11C]PS13 after administration of blocker,COX-1 [1]; MC1 0.3 mg/kg i.v.,3.5 min
same,peak whole-brain radioactivity of [11C]PS13 after administration of blocker,COX-1 [1],4.86 SUV
same,reduction of [11C]PS13 brain regional VT values by preadministration,COX-1 [2]; PS13 1 mg/kg,no effect
same,fold lower potency for inhibiting COX-1 than COX-2,COX-1 [3]; monkey,> 1000 fold
same,fold lower potency for inhibiting COX-1 than COX-2,COX-1 [4]; human,> 1000 fold
"[2H]C([2H])([18F])Oc1nc(-c2ccc(OC)cc2)n(-c2ccc(OC)cc2)n1 [[^2H2,^18F]PS2]",log D (n = 6),[7],3.26 ± 0.01
same,monkey fP (n = 3),[8],0.039 ± 0.001
same,human fP (n = 3),[9],0.021 ± 0.000
same,radiochemical stability,[10],> 99%
same,decline of whole-brain radioactivity from peak,[11],74%
same,radioactivity concentration in whole brain,[11],1.05 SUV
same,peak radioactivity concentration in whole brain,[11]; rhesus monkey,4.11 SUV
same,time of peak radioactivity concentration in whole brain,[11]; rhesus monkey,7 min
same,radioactivity in skull on brain image (radiodefluorination),[11]; rhesus monkey,uptake of radioactivity in skull
same,radioactivity in plasma that was parent radioligand,[12]; by about 25 min after i.v. injection,50%
COc1ccc(-c2nc(O[11CH3])nn2-c2ccc(OC)cc2)cc1 [[^11C]PS1],log D (n = 6),[7],3.29 ± 0.00
same,monkey fP (n = 3),[8],0.042 ± 0.001
same,human fP (n = 3),[9],0.036 ± 0.001
same,radiochemical stability,[10],> 99%
same,decline of whole-brain radioactivity from peak,[11],85%
same,radioactivity concentration in whole brain,[11],0.62 SUV
same,peak radioactivity concentration in whole brain,[11]; rhesus monkey,4.26 SUV
same,time of peak radioactivity concentration in whole brain,[11]; rhesus monkey,1.75 min
"C[C@@H](C(=O)O)c1cccc(C(=O)c2ccccc2)c1 (single isomer, unassigned) [R-enantiomer of KTP]",potency for inhibiting COX-1,COX-1 [14],negligible potency
